Source: ChEMBL document CHEMBL4616594, “Virtual screening identification and chemical optimization of substituted 2-arylbenzimidazoles as new non-zinc-binding MMP-2 inhibitors” (Bioorg Med Chem, 2020)

Key:
[1] = target: 72 kDa type IV collagenase (Homo sapiens, UniProt P08253); experiment: (§1) Inhibition of recombinant human MMP2 catalytic domain (Tyr110 to Asp452 residues) expressed in yeast cells using Mca-Pro-Leu-Gly-Leu-Dpa-Ala-Arg-NH2/TQ3-GABA-Pro-Cha-Abu-Smc-His-Ala-Dab(6'-TAMRA)-Ala-Lys-NH2 as fluorogenic substrate preincubated for 15 mins followed by substrate addition measured after 2 to 4 hrs by fluorometric analysis; type: biochemical
72 kDa type IV collagenase, sequence (P08253 whole entry, the tested form may be a part): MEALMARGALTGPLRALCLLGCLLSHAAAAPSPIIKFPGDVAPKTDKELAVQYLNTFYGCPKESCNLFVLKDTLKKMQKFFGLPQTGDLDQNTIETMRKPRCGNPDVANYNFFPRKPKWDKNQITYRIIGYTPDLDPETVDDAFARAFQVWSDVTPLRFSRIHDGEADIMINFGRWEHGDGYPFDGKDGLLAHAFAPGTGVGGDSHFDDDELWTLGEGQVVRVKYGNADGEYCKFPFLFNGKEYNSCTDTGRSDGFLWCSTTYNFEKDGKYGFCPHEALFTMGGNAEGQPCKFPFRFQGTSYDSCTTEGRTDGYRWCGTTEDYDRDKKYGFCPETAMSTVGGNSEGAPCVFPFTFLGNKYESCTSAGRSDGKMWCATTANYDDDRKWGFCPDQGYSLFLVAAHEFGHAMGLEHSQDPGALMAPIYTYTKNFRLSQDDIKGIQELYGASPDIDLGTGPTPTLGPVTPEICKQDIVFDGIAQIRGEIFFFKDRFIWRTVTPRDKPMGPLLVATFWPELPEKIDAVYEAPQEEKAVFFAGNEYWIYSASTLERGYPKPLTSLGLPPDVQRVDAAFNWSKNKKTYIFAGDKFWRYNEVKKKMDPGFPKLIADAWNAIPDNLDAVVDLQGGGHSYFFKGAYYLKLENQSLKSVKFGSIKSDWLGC
How it was run: (§2)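 Commercial catalytic domain in Tris·HCl 50 mM pH 7.5, NaCl 150 mM, CaCl₂ 1 mM, ZnCl₂ 1 µM, 0.05% Brij-35, 1% DMSO. Inhibitor was tested at six concentrations (1 nM–100 µM), diluted from 10 mM DMSO stocks, and pre-incubated with enzyme for 15 min at room temperature. OmniMMP substrate (2.5 µM final) or OmniMMP RED substrate (1 µM final) was then added and incubated 2–4 h at 37°C. Fluorescence read at ex 340/em 405 or ex 545/em 572. Percent inhibition calculated versus no-inhibitor wells. Run in triplicate; IC50 given as mean ± SEM of ≥2 independent experiments.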

[2] = target: Matrix metalloproteinase-9 (Homo sapiens, UniProt P14780); experiment: as §1, with “MMP9” for “MMP2”, “(Phe107” for “(Tyr110”, “Pro449” for “Asp452”, “Escherichia coli” for “yeast”, “assay” for “analysis”; how it was run: as §2
Matrix metalloproteinase-9, sequence (P14780 whole entry): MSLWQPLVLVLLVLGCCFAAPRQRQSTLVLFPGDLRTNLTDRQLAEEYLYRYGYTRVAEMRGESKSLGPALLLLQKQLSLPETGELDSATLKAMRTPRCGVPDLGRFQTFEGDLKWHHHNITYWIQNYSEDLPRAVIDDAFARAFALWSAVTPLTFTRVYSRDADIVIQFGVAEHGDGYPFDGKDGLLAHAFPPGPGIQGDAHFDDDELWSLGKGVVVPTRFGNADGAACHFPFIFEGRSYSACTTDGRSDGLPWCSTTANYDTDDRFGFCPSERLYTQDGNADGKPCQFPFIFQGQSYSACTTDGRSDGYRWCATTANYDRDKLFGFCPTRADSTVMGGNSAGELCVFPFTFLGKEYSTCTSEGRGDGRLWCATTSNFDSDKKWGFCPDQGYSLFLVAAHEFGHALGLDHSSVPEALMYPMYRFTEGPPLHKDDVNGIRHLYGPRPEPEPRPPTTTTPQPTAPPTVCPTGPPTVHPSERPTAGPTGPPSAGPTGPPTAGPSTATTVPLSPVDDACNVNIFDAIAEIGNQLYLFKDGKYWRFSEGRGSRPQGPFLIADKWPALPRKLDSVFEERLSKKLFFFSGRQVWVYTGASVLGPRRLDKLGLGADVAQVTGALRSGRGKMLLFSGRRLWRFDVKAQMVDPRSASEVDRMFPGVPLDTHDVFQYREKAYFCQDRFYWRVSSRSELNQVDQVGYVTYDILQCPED

[3] = target: Collagenase 3 (Homo sapiens, UniProt P45452); experiment: as §1, with “MMP13” for “MMP2”, “(Tyr104” for “(Tyr110”, “Asn274” for “Asp452”, “Escherichia coli” for “yeast”, “assay” for “analysis”
[4] = target: Neutrophil collagenase (Homo sapiens, UniProt P22894); experiment: as §1, with “MMP8” for “MMP2”, “(Phe99” for “(Tyr110”, “Gln269” for “Asp452”, “Escherichia coli” for “yeast”, “assay” for “analysis”; how it was run: as §2
Neutrophil collagenase, sequence (P22894 whole entry): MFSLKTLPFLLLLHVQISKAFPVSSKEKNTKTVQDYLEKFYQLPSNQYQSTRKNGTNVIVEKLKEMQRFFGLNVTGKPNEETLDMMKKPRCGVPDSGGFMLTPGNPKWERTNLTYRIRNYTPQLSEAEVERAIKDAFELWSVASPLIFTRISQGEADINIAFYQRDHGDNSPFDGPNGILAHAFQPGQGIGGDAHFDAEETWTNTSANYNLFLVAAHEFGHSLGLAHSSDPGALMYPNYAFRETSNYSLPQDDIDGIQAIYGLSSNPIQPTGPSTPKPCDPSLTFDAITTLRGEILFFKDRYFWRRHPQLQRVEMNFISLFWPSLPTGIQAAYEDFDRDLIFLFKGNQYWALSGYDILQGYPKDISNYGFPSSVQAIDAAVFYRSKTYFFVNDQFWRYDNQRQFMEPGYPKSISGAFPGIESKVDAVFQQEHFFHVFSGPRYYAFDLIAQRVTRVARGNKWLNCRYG

Structure (SMILES)	IC50 [1] [µM]	IC50 [2] [µM]	IC50 [3] [µM]	IC50 [4] [µM]
O=S(=O)(Nc1cccc(-c2nc3ccccc3[nH]2)c1)c1ccccc1	65.4	36	94	43.2
O=C(Nc1ccc(-c2nc3ccc(Br)cc3[nH]2)cc1)c1ccccc1	6.42	32	3.9	50
Cc1ccc2nc(-c3cccc(NC(=O)CCc4ccccc4)c3)[nH]c2c1	31	26.6	> 100	32
Nc1ccc(-c2nc3ccccc3s2)cc1	> 100	79	> 100	88
Cc1cccc2nc(-c3cccc(NC(=O)CCc4ccccc4)c3)[nH]c12	64	60	> 100	29
O=C(Nc1ccc(-c2nc3ccccc3[nH]2)cc1)c1ccc(Br)cc1	9.4	41	10.9	55
O=C(Nc1ccc(-c2nc3ccccc3s2)cc1)c1ccccc1	16.4	42	21	38
O=[N+]([O-])c1ccc(-c2nc3ccccc3[nH]2)o1	31	32	33	27
O=C(Nc1nc2ccc(Cl)cc2s1)c1ccc([N+](=O)[O-])cc1	> 100	> 100	20	> 100
Cc1ccc2nc(-c3ccc([N+](=O)[O-])cc3)[nH]c2c1	6.5	22	6.1	23
Cc1cccc2nc(-c3cccc(NC(=O)CCCc4ccccc4)c3)[nH]c12	60	38.6	91	40.9
Brc1ccc2nc(-c3ccccc3)[nH]c2c1	> 100	> 100	> 100	> 100
O=[N+]([O-])c1ccc(-c2nc3ccccc3[nH]2)cc1	82	56.5	> 100	64
O=C(CCCc1ccccc1)Nc1ccc(-c2nc3ccccc3[nH]2)cc1	96	> 100	50	> 100
O=C(CCc1ccccc1)Nc1cccc(-c2nc3ccc(Br)cc3[nH]2)c1	16	14.5	73	12.5
O=[N+]([O-])c1ccc(-c2nc3ccccc3s2)cc1	6.5	11.5	7.5	10.5
Cc1ccc2nc(-c3ccc(NC(=O)c4cccc([N+](=O)[O-])c4)cc3)[nH]c2c1	3.9	14.5	2.2	20.9
O=[N+]([O-])c1ccc(-c2nc3ccccc3o2)cc1	5.8	36	7.3	46
O=[N+]([O-])c1ccc(-c2nc3cc([N+](=O)[O-])ccc3[nH]2)cc1	4.2	23.3	12	25
O=[N+]([O-])c1ccc(-c2nc3ccc(Br)cc3[nH]2)cc1	8.8	10	10.5	10
O=C(Nc1ccc(-c2nc3ccc(Br)cc3[nH]2)cc1)c1ccc([N+](=O)[O-])cc1	3.1	6.4	3.9	7.9
O=C(Nc1ccc(-c2nc3ccccc3[nH]2)cc1)c1ccccc1	6.5	16	7.5	28

Structure (SMILES)	IC50 [1] [µM]	IC50 [2] [µM]	IC50 [3] [µM]	IC50 [4] [µM]
Cc1ccc2oc(-c3ccc([N+](=O)[O-])cc3)nc2c1	9.7	14.9	8.8	16.4
O=C(CCCc1ccccc1)Nc1ccc(-c2nc3ccc(Br)cc3[nH]2)cc1	31	58	22.2	67
O=C(Nc1cccc(-c2nc3ccccc3[nH]2)c1)c1ccccc1	11.9	57	35	46
Cc1ccc2nc(-c3cccc(C(=O)NCCc4ccccc4)c3)[nH]c2c1	45	37.7	> 100	40
Cc1ccc2nc(-c3ccc(NC(=O)c4ccccc4)cc3)[nH]c2c1	8.6	28.4	6.5	45.3
O=[N+]([O-])c1cccc(-c2nc3ccc(Br)cc3[nH]2)c1	> 100	> 100	47	> 100
Cc1ccc2oc(-c3ccc(NC(=O)c4ccc([N+](=O)[O-])cc4)cc3)nc2c1	15.9	20	11	14.7
O=C(CCc1ccccc1)Nc1ccc(-c2nc3ccc(Br)cc3[nH]2)cc1	7	11.5	6.5	8
Cc1ccc2nc(-c3cccc([N+](=O)[O-])c3)[nH]c2c1	14	36.6	15.5	27
Cc1ccc2nc(-c3ccc([N+](=O)[O-])cc3)oc2c1	9	18	9.4	29
Nc1ccc(-c2nc3ccc(Br)cc3[nH]2)cc1	10	21.7	21	26
Cc1ccc2nc(-c3ccc(NC(=O)CCc4ccccc4)cc3)[nH]c2c1	25.3	60	17.9	77
O=C(CCCc1ccccc1)Nc1cccc(-c2nc3ccccc3[nH]2)c1	47	43	81.2	34.6
Cc1ccc2nc(-c3cccc(NC(=O)CN(C)Cc4ccccn4)c3)[nH]c2c1	72	> 100	93	> 100
Cc1ccc2nc(-c3ccc(NC(=O)c4ccc([N+](=O)[O-])cc4)cc3)[nH]c2c1	3.3	10.7	1.8	25.5
O=C(CCc1ccccc1)Nc1cccc(-c2nc3ccccc3[nH]2)c1	87	68	> 100	41.9
COC(=O)c1ccc(-c2nc3ccc(Br)cc3[nH]2)cc1	9	20.7	19	26.3
O=C(CCc1ccccc1)Nc1ccc(-c2nc3ccccc3[nH]2)cc1	19	29	15.2	64
O=C(O)c1ccc(-c2nc3ccc(Br)cc3[nH]2)cc1	31.5	27	43	35
COc1ccc(/C=C/C(=O)Nc2cccc(-c3nc4ccccc4[nH]3)c2)cc1	48	> 100	52	> 100
O=C(Nc1nc2ccccc2s1)c1ccc([N+](=O)[O-])cc1	> 100	> 100	> 100	> 100
